Source: ChEMBL document CHEMBL3612006, “Novel dialkylphosphorylhydrazones: Synthesis, leishmanicidal evaluation and theoretical investigation of the proposed mechanism of action” (Eur J Med Chem, 2015)
pIC50: −log10 of the molar value. The source made the active and inactive calls. The rule behind the calls is not given here.

Columns and labels:
Leishmania amazonensis [1] = test: Leishmanicidal activity against Leishmania amazonensis MHOM/BR/87/BA125 after 48 hrs; type: functional, organism-based; conditions: MHOM/BR/87/BA125, 48 h
Method in brief: (§1)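 Log-phase promastigotes at 10⁵ per well in medium with 10% heat-inactivated FCS, 2 mM L-glutamine, gentamicin and 2% human urine were grown with compound at 26 °C for 48 h. Parasites were counted by automatic cell counter, with inhibition expressed as % of DMSO-treated control. Triplicates, with experiments repeated at least twice.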

Leishmania braziliensis [2] = test: Leishmanicidal activity against Leishmania braziliensis MHOM/BR/01/BA788 after 48 hrs; type: functional, organism-based; conditions: MHOM/BR/01/BA788, 48 h; method in brief: as §1
Leishmania braziliensis [3] = test: Leishmanicidal activity against Leishmania braziliensis MHOM/BR/01/BA788 after 48 hrs relative to control; type: functional; design: concentration or dose not given beside the values; method in brief: as §1
[4] = Cytotoxicity against mouse J774 cells after 48 hrs by MTT assay; type: cell-based; conditions: read-out: LC50
Method in brief: (§2)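 J774 murine macrophages in DMEM with 2 mM L-glutamine, 10 mM HEPES, 10% FCS and gentamicin were seeded at 1.5 × 10⁵ cells/well and attached for 24 h at 37 °C. Cells were exposed to 1, 10 or 100 µM for 48 h, then given MTT for 1 h at 37 °C in the dark. Formazan was dissolved in DMSO and read at 540 nm. Triplicates with growth controls.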

Leishmania amazonensis [5] = test: Leishmanicidal activity against Leishmania amazonensis MHOM/BR/87/BA125 after 48 hrs relative to control; type: functional; design: concentration or dose not given beside the values; method in brief: as §1
Leishmania amazonensis [6] = test: Antiamastigote activity against Leishmania amazonensis MHOM/BR/87/BA125 infected in BALB/c assessed as decrease of parasite load in draining lymph nodes at 30 mg/kg, po qd for 28 days measured up to 30 days; type: functional, organism-based
Method in brief: (§3)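 BALB/c mice (n = 5 per group) infected in the ear dermis with 10⁵ L. amazonensis promastigotes, then dosed orally with 30 mg/kg/day in water for 28 days. After treatment, infected ears and draining lymph nodes were excised, homogenized and serially diluted in Schneider medium with 10% FCS for a limiting dilution assay. Groups were compared to control by one-way ANOVA with Dunnett's test.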

Leishmania amazonensis [7] = test: Antiamastigote activity against Leishmania amazonensis MHOM/BR/87/BA125 infected in BALB/c mouse peritoneal macrophages assessed as inhibition of infection index at 100 uM after 48 hrs by Giemsa staining; type: functional; conditions: MHOM/BR/87/BA125, 48 h
Method in brief: (§4)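 Thioglycollate-elicited BALB/c peritoneal macrophages, 4 × 10⁵ per well on coverslips in DMEM with 10% FBS, adhered overnight and were infected with L. amazonensis promastigotes at 37 °C for 4 h. Free parasites were removed, then compounds were added (1, 10, 100 µM; DMSO ≤0.01%) for 48 h at 37 °C, 5% CO2. Infection index = % infected × mean amastigotes per macrophage.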

Leishmania amazonensis [8] = test: Antiamastigote activity against Leishmania amazonensis MHOM/BR/87/BA125 infected in BALB/c assessed as decrease of parasite load in ear at 30 mg/kg, po qd for 28 days measured up to 30 days; type: functional, organism-based; method in brief: as §3
J774 = test: Cytotoxicity against mouse J774 cells at 100 uM after 48 hrs by MTT assay; type: cell-based; conditions: j774, 48 h; method in brief: as §2
Leishmania amazonensis [9] = test: Antiamastigote activity against Leishmania amazonensis MHOM/BR/87/BA125 infected in BALB/c mouse peritoneal macrophages assessed as decrease of percentage of infected macrophages at 1 to 100 uM after 48 hrs by Giemsa staining; type: functional, organism-based; method in brief: as §4
Leishmania amazonensis [10] = test: Antiamastigote activity against Leishmania amazonensis MHOM/BR/87/BA125 infected in BALB/c mouse peritoneal macrophages assessed as decrease of number of intracellular parasites per macrophage at 1 to 100 uM after 48 hrs by Giemsa staining; type: functional, organism-based; method in brief: as §4
Leishmania amazonensis [11] = test: Antiamastigote activity against Leishmania amazonensis MHOM/BR/87/BA125 infected in BALB/c mouse peritoneal macrophages assessed as decrease of percentage of infected macrophages at 1 uM after 48 hrs by Giemsa staining; type: functional, organism-based; method in brief: as §4
Leishmania amazonensis [12] = test: Antiamastigote activity against Leishmania amazonensis MHOM/BR/87/BA125 infected in BALB/c mouse peritoneal macrophages assessed as inhibition of infection index after 48 hrs by Giemsa staining; type: functional, organism-based; method in brief: as §4
Leishmania amazonensis [13] = test: Antiamastigote activity against Leishmania amazonensis MHOM/BR/87/BA125 infected in BALB/c mouse peritoneal macrophages assessed as decrease of percentage of infected macrophages at 10 to 100 uM after 48 hrs by Giemsa staining; type: functional, organism-based; method in brief: as §4
Leishmania amazonensis [14] = test: Antiamastigote activity against Leishmania amazonensis MHOM/BR/87/BA125 infected in BALB/c assessed as decrease of lesion size in ear at 30 mg/kg, po qd for 28 days measured up to 30 days; type: functional
Method in brief: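 Female BALB/c mice, 6-8 weeks old, inoculated in right ear dermis with 10⁵ stationary-phase L. amazonensis promastigotes in sterile saline. From the second week post-infection, groups of 5 were dosed orally once daily for 28 days at 30 mg/kg/day in water; vehicle control received water orally. Lesion size was taken as infected minus contralateral ear thickness, measured twice weekly by digital caliper.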

Leishmania amazonensis [15] = test: Antiamastigote activity against Leishmania amazonensis MHOM/BR/87/BA125 infected in BALB/c mouse peritoneal macrophages assessed as decrease of percentage of infected macrophages at 100 uM after 48 hrs by Giemsa staining; type: functional; conditions: MHOM/BR/87/BA125, 48 h; method in brief: as §4

Compound | pIC50 (Leishmania amazonensis [1]) | pIC50 (Leishmania braziliensis [2]) | Efficacy (Leishmania braziliensis [3]) | CC50 at 48 h [4] [µM] | Efficacy (Leishmania amazonensis [5]) | Activity (Leishmania amazonensis [6]) | inhibition at 100 µM (Leishmania amazonensis [7]) [%] | Activity (Leishmania amazonensis [8]) | Activity (J774) [%] | Activity (Leishmania amazonensis [9]) | Activity (Leishmania amazonensis [10]) | Activity (Leishmania amazonensis [11]) | inhibition (Leishmania amazonensis [12]) | Activity (Leishmania amazonensis [13]) | Activity (Leishmania amazonensis [14]) [mm] | inhibition at 100 µM (Leishmania amazonensis [15]) [%]
CC(C)COP(=O)(N/N=C/c1cccnc1)OCC(C)C | 4.08 | 4.39 | 81.6% | > 100 | 52.8% | – | – | – | – | – | – | – | – | – | – | –
CC(C)COP(=O)(N/N=C/c1ccncc1)OCC(C)C | < 4.00 | 7.22 | 84.2% | > 100 | inactive | – | – | – | – | – | – | – | – | – | – | –
CCCCCCCCCCCCCCCCOP(=O)([O-])OCC[N+](C)(C)C [MILTEFOSINE] | 5.47 | 6.15 | 84.5% | > 100 | 96.3% | Active | 100 | Active | – | – | – | – | – | – | – | –
CC(C)OP(=O)(N/N=C/c1cccnc1)OC(C)C | < 4.00 | 6.40 | 75.9% | > 100 | inactive | – | – | – | – | – | – | – | – | – | – | –
CC(C)COP(=O)(N/N=C/c1ccccn1)OCC(C)C | 4.01 | < 4.00 | inactive | > 100 | 40.7% | – | – | – | – | – | – | – | – | – | – | –
CCOP(=O)(N/N=C/c1ccncc1)OCC | < 4.00 | < 4.00 | inactive | > 100 | inactive | – | – | – | – | – | – | – | – | – | – | –
CCC(C)OP(=O)(N/N=C/c1c(Cl)cncc1Cl)OC(C)CC (stereo not given) | 4.59 | 7.52 | 74.1% | > 100 | 92.4% | – | – | – | 20.5 | – | – | – | – | – | – | –
N=C(N)c1ccc(OCCCCCOc2ccc(C(=N)N)cc2)cc1 [PENTAMIDINE] | 5.74 | 7.22 | 95.7% | > 100 | 93.8% | – | – | – | 28.8 | – | – | – | – | – | – | –
CC(C)OP(=O)(N/N=C/c1ccncc1)OC(C)C | < 4.00 | < 4.00 | inactive | > 100 | inactive | – | – | – | – | – | – | – | – | – | – | –
CCC(C)OP(=O)(N/N=C/c1cccnc1Br)OC(C)CC (stereo not given) | > 9.00 | 5.28 | 80.1% | > 100 | 95.3% | Active | 97.9 | Active | – | Active | Active | inactive | Dose-dependent effect | Active | 0.0804 | 82.2
CC(C)OP(=O)(N/N=C/c1ccccn1)OC(C)C | < 4.00 | 6.15 | 56.3% | > 100 | inactive | – | – | – | – | – | – | – | – | – | – | –
CCOP(=O)(N/N=C/c1ccccn1)OCC (mixture of isomers) | < 4.00 | 5.12 | 62.1% | > 100 | inactive | – | – | – | – | – | – | – | – | – | – | –
CCCCOP(=O)(N/N=C/c1cccnc1)OCCCC | 4.27 | 5.27 | 87.9% | > 100 | 85.6% | – | – | – | – | – | – | – | – | – | – | –
CCCCOP(=O)(N/N=C/c1ccncc1)OCCCC | 4.00 | 5.29 | 77.2% | > 100 | 45.5% | – | – | – | – | – | – | – | – | – | – | –
CCOP(=O)(N/N=C/c1cccnc1)OCC | < 4.00 | < 4.00 | inactive | > 100 | inactive | – | – | – | – | – | – | – | – | – | – | –
CCCCOP(=O)(N/N=C/c1ccccn1)OCCCC (mixture of isomers) | 5.21 | 7.22 | 76.3% | > 100 | 69.5% | – | – | – | – | – | – | – | – | – | – | –
CCC(C)OP(=O)(N/N=C/c1cncc(Br)c1)OC(C)CC (stereo not given) | 4.58 | 5.44 | 92.2% | > 100 | 93.8% | Active | 99.9 | inactive | – | Active | Active | inactive | Dose-dependent effect | Active | 0.0527 | 99.3
